From ChEMBL document CHEMBL1154716, “Synthesis of some new S-triazine based chalcones and their derivatives as potent antimicrobial agents” (2010)
In brackets after ≈: the same amount, converted by molar mass. Activity calls are given as the source filed them. No cut-off for these calls is given here.

Tests used:
Bacillus cereus [1] = test: Antimicrobial activity against Bacillus cereus at 10 ug/disk after 24 hrs by disk diffusion assay; assay type: functional
Outline: (§1)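 Disc diffusion on 4 mm filter discs. Bacteria are grown overnight in LB at 28 C, then adjusted in saline to 1.0 × 10^5 cfu/ml. The suspension is mixed into top agar over peptone agar plates. Plates are incubated 24 h at 28 C, and growth-inhibition zone diameter is measured. Streptomycin and ampicillin controls are applied from a 1 mg/ml stock. Tests are done in duplicate.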

Micrococcus flavus [2] = test: Antimicrobial activity against Micrococcus flavus at 10 ug/disk after 24 hrs by disk diffusion assay; assay type: functional; conditions: read-out: IZ; outline: as §1
Staphylococcus aureus [3] = test: Antimicrobial activity against Staphylococcus aureus at 10 ug/disk after 24 hrs by disk diffusion assay; assay type: functional; outline: as §1
Escherichia coli [4] = test: Antimicrobial activity against Escherichia coli at 10 ug/disk after 24 hrs by disk diffusion assay; assay type: functional; outline: as §1
Pseudomonas aeruginosa [5] = test: Antimicrobial activity against Pseudomonas aeruginosa at 10 ug/disk after 24 hrs by disk diffusion assay; assay type: functional; outline: as §1
Enterobacter cloacae [6] = test: Antimicrobial activity against Enterobacter cloacae at 10 ug/disk after 24 hrs by disk diffusion assay; assay type: functional; outline: as §1
Salmonella typhimurium [7] = test: Antimicrobial activity against Salmonella Typhimurium at 10 ug/disk after 24 hrs by disk diffusion assay; assay type: functional, organism-based; conditions: Salmonella enterica subsp. enterica serovar Typhimurium; outline: as §1
Listeria monocytogenes [8] = test: Antimicrobial activity against Listeria monocytogenes at 10 ug/disk after 24 hrs by disk diffusion assay; assay type: functional; outline: as §1
Bacillus cereus [9] = test: Antimicrobial activity against Bacillus cereus at 1 umol/disk after 24 hrs by disk diffusion assay; assay type: functional; outline: as §1
Micrococcus flavus [10] = test: Antimicrobial activity against Micrococcus flavus at 1 umol/disk after 24 hrs by disk diffusion assay; assay type: functional; outline: as §1
Staphylococcus aureus [11] = test: Antimicrobial activity against Staphylococcus aureus at 1 umol/disk after 24 hrs by disk diffusion assay; assay type: functional; outline: as §1
Escherichia coli [12] = test: Antimicrobial activity against Escherichia coli at 1 umol/disk after 24 hrs by disk diffusion assay; assay type: functional; outline: as §1
Pseudomonas aeruginosa [13] = test: Antimicrobial activity against Pseudomonas aeruginosa at 1 umol/disk after 24 hrs by disk diffusion assay; assay type: functional; outline: as §1
Enterobacter cloacae [14] = test: Antimicrobial activity against Enterobacter cloacae at 1 umol/disk after 24 hrs by disk diffusion assay; assay type: functional; outline: as §1
Salmonella typhimurium [15] = test: Antimicrobial activity against Salmonella Typhimurium at 1 umol/disk after 24 hrs by disk diffusion assay; assay type: functional, organism-based; conditions: Salmonella enterica subsp. enterica serovar Typhimurium; outline: as §1
Listeria monocytogenes [16] = test: Antimicrobial activity against Listeria monocytogenes at 1 umol/disk after 24 hrs by disk diffusion assay; assay type: functional; outline: as §1
Bacillus cereus [17] = test: Antimicrobial activity against Bacillus cereus at 1 umol/spot after 18 hrs by TLC-bioautographic method; assay type: functional
Outline: (§2)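 TLC bioautography. Samples are spotted on silica gel TLC plates, then sprayed with bacteria (1.0 × 10^5 cfu/ml) in tryptic soy broth. Plates are incubated 18 h at 37 C and sprayed with 3% aqueous p-iodonitrotetrazolium violet. After a further 3 h, growth is stopped with 70% EtOH. White zones on a pink background are scored as inhibition-zone diameter with standard errors.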

Micrococcus flavus [18] = test: Antimicrobial activity against Micrococcus flavus at 1 umol/spot after 18 hrs by TLC-bioautographic method; assay type: functional; outline: as §2
Staphylococcus aureus [19] = test: Antimicrobial activity against Staphylococcus aureus at 1 umol/spot after 18 hrs by TLC-bioautographic method; assay type: functional; outline: as §2
Escherichia coli [20] = test: Antimicrobial activity against Escherichia coli at 1 umol/spot after 18 hrs by TLC-bioautographic method; assay type: functional; outline: as §2
Pseudomonas aeruginosa [21] = test: Antimicrobial activity against Pseudomonas aeruginosa at 1 umol/spot after 18 hrs by TLC-bioautographic method; assay type: functional; outline: as §2
Enterobacter cloacae [22] = test: Antimicrobial activity against Enterobacter cloacae at 1 umol/spot after 18 hrs by TLC-bioautographic method; assay type: functional; outline: as §2
Salmonella typhimurium [23] = test: Antimicrobial activity against Salmonella Typhimurium at 1 umol/spot after 18 hrs by TLC-bioautographic method; assay type: functional, Salmonella enterica subsp. enterica serovar Typhimurium; outline: as §2
Listeria monocytogenes [24] = test: Antimicrobial activity against Listeria monocytogenes at 1 umol/spot after 18 hrs by TLC-bioautographic method; assay type: functional; outline: as §2
Bacillus cereus [25] = test: Antimicrobial activity against Bacillus cereus after 24 hrs by microdilution technique; assay type: functional
Outline: (§3)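 Broth microdilution in LB medium. Inoculum is 1.0 × 10^4 cfu per well, from a saline-adjusted suspension of 1.0 × 10^5 cfu/ml. Compounds are dissolved in DMSO. Incubated 24 h at 28 C. MIC is the lowest concentration with no visible growth under a binocular microscope. MBC is read by subculture into fresh broth for 72 h, with no growth taken as 99.5% kill. OD is read at 655 nm.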

Micrococcus flavus [26] = test: Antimicrobial activity against Micrococcus flavus after 24 hrs by microdilution technique; assay type: functional; outline: as §3
Staphylococcus aureus [27] = test: Antimicrobial activity against Staphylococcus aureus after 24 hrs by microdilution technique; assay type: functional; outline: as §3
Escherichia coli [28] = test: Antimicrobial activity against Escherichia coli after 24 hrs by microdilution technique; assay type: functional; outline: as §3
Pseudomonas aeruginosa [29] = test: Antimicrobial activity against Pseudomonas aeruginosa after 24 hrs by microdilution technique; assay type: functional; outline: as §3
Enterobacter cloacae [30] = test: Antimicrobial activity against Enterobacter cloacae after 24 hrs by microdilution technique; assay type: functional; outline: as §3
Salmonella typhimurium [31] = test: Antimicrobial activity against Salmonella Typhimurium after 24 hrs by microdilution technique; assay type: functional, Salmonella enterica subsp. enterica serovar Typhimurium; outline: as §3
Listeria monocytogenes [32] = test: Antimicrobial activity against Listeria monocytogenes after 24 hrs by microdilution technique; assay type: functional; outline: as §3
[33] = Salmonella enterica subsp. enterica serovar Typhimurium

Compound | inhibition zone (IZ) (Bacillus cereus [1]) | zone of inhibition at 10 µg/disc (Micrococcus flavus [2]) | inhibition zone (IZ) (Staphylococcus aureus [3]) | inhibition zone (IZ) (Pseudomonas aeruginosa [5]) | inhibition zone (IZ) (Enterobacter cloacae [6]) | inhibition zone (IZ) (Salmonella typhimurium [7]) | inhibition zone (IZ) (Listeria monocytogenes [8]) | inhibition zone (IZ) (Bacillus cereus [9]) | inhibition zone (IZ) (Micrococcus flavus [10]) | inhibition zone (IZ) (Staphylococcus aureus [11]) | inhibition zone (IZ) (Escherichia coli [12]) | inhibition zone (IZ) (Pseudomonas aeruginosa [13]) | inhibition zone (IZ) (Enterobacter cloacae [14]) | inhibition zone (IZ) (Salmonella typhimurium [15]) | inhibition zone (IZ) (Listeria monocytogenes [16]) | inhibition zone (IZ) (Bacillus cereus [17]) | inhibition zone (IZ) (Micrococcus flavus [18]) | inhibition zone (IZ) (Staphylococcus aureus [19]) | inhibition zone (IZ) (Escherichia coli [20]) | inhibition zone (IZ) (Pseudomonas aeruginosa [21]) | other results
CC(=O)N1N=C(c2ccc(Nc3nc(Nc4ccccc4)nc(Nc4ccccc4)n3)cc2)CC1c1ccco1 (stereo not given) | inactive | 10 mm | inactive | inactive | inactive | inactive | inactive | inactive | 0.05 millimeter | inactive | inactive | inactive | inactive | inactive | inactive | inactive | inactive | 0.07 millimeter | inactive | inactive | inhibition zone (IZ) (Escherichia coli [4]): inactive; inhibition zone (IZ) (Enterobacter cloacae [22]): 0.09 millimeter; inhibition zone (IZ) (Salmonella typhimurium [23]): 0.09 millimeter; inhibition zone (IZ) (Listeria monocytogenes [24]): 0.08 millimeter; MBC (Bacillus cereus [25]): 756 µM (≈ 401 µg/mL); MIC (Bacillus cereus [25]): 378 µM (≈ 201 µg/mL); MBC (Micrococcus flavus [26]): 756 µM (≈ 401 µg/mL); MIC (Micrococcus flavus [26]): 378 µM (≈ 201 µg/mL); MBC (Staphylococcus aureus [27]): 756 µM (≈ 401 µg/mL); MIC (Staphylococcus aureus [27]): 756 µM (≈ 401 µg/mL); MBC (Escherichia coli [28]): 756 µM (≈ 401 µg/mL); MIC (Escherichia coli [28]): 378 µM (≈ 201 µg/mL); MBC (Pseudomonas aeruginosa [29]): 756 µM (≈ 401 µg/mL); MIC (Pseudomonas aeruginosa [29]): 756 µM (≈ 401 µg/mL); MBC (Enterobacter cloacae [30]): inactive; MIC (Enterobacter cloacae [30]): 756 µM (≈ 401 µg/mL); MIC (Salmonella typhimurium [31]; Salmonella enterica): 756 µM (≈ 401 µg/mL); MBC (Salmonella typhimurium [31]; [33]): inactive; MBC (Listeria monocytogenes [32]): inactive; MIC (Listeria monocytogenes [32]): 756 µM (≈ 401 µg/mL)
Nc1nc(-c2ccc(Nc3nc(Nc4ccccc4)nc(Nc4ccccc4)n3)cc2)cc(-c2ccco2)n1 | inactive | 6 mm | inactive | inactive | inactive | inactive | inactive | inactive | 0.03 millimeter | inactive | 0.05 millimeter | inactive | inactive | inactive | inactive | inactive | 0.07 millimeter | 0.06 millimeter | 0.08 millimeter | inactive | zone of inhibition at 10 µg/disc (Escherichia coli [4]; read-out: IZ): 10 mm; inhibition zone (IZ) (Enterobacter cloacae [22]): 0.08 millimeter; inhibition zone (IZ) (Salmonella typhimurium [23]; [33]): inactive; inhibition zone (IZ) (Listeria monocytogenes [24]): 0.08 millimeter; MBC (Bacillus cereus [25]): 390 µM (≈ 200 µg/mL); MIC (Bacillus cereus [25]): 195 µM (≈ 100 µg/mL); MBC (Micrococcus flavus [26]): 390 µM (≈ 200 µg/mL); MIC (Micrococcus flavus [26]): 195 µM (≈ 100 µg/mL); MBC (Staphylococcus aureus [27]): 390 µM (≈ 200 µg/mL); MIC (Staphylococcus aureus [27]): 195 µM (≈ 100 µg/mL); MBC (Escherichia coli [28]): 390 µM (≈ 200 µg/mL); MIC (Escherichia coli [28]): 195 µM (≈ 100 µg/mL); MBC (Pseudomonas aeruginosa [29]): 780 µM (≈ 401 µg/mL); MIC (Pseudomonas aeruginosa [29]): 780 µM (≈ 401 µg/mL); MBC (Enterobacter cloacae [30]): 390 µM (≈ 200 µg/mL); MIC (Enterobacter cloacae [30]): 195 µM (≈ 100 µg/mL); MBC (Salmonella typhimurium [31]; Salmonella enterica): 390 µM (≈ 200 µg/mL); MIC (Salmonella typhimurium [31]; Salmonella enterica): 195 µM (≈ 100 µg/mL); MBC (Listeria monocytogenes [32]): 780 µM (≈ 401 µg/mL); MIC (Listeria monocytogenes [32]): 780 µM (≈ 401 µg/mL)
N#Cc1c(-c2ccc([N+](=O)[O-])cc2)cc(-c2ccc(Nc3nc(Nc4ccccc4)nc(Nc4ccccc4)n3)cc2)nc1N | inactive | 6 mm | inactive | inactive | inactive | inactive | inactive | inactive | 0.04 millimeter | inactive | inactive | inactive | inactive | inactive | inactive | inactive | 0.07 millimeter | inactive | inactive | 0.09 millimeter | inhibition zone (IZ) (Escherichia coli [4]): inactive; inhibition zone (IZ) (Enterobacter cloacae [22]): 0.09 millimeter; inhibition zone (IZ) (Salmonella typhimurium [23]; [33]): inactive; inhibition zone (IZ) (Listeria monocytogenes [24]): 0.1 millimeter; MBC (Bacillus cereus [25]): 338 µM (≈ 200 µg/mL); MIC (Bacillus cereus [25]): 169 µM (≈ 100 µg/mL); MBC (Micrococcus flavus [26]): 676 µM (≈ 401 µg/mL); MIC (Micrococcus flavus [26]): 338 µM (≈ 200 µg/mL); MBC (Staphylococcus aureus [27]): 676 µM (≈ 401 µg/mL); MIC (Staphylococcus aureus [27]): 338 µM (≈ 200 µg/mL); MBC (Escherichia coli [28]): 676 µM (≈ 401 µg/mL); MIC (Escherichia coli [28]): 338 µM (≈ 200 µg/mL); MBC (Pseudomonas aeruginosa [29]): 676 µM (≈ 401 µg/mL); MIC (Pseudomonas aeruginosa [29]): 676 µM (≈ 401 µg/mL); MBC (Enterobacter cloacae [30]): 338 µM (≈ 200 µg/mL); MIC (Enterobacter cloacae [30]): 169 µM (≈ 100 µg/mL); MBC (Salmonella typhimurium [31]; Salmonella enterica): 676 µM (≈ 401 µg/mL); MIC (Salmonella typhimurium [31]; Salmonella enterica): 676 µM (≈ 401 µg/mL); MBC (Listeria monocytogenes [32]): 676 µM (≈ 401 µg/mL); MIC (Listeria monocytogenes [32]): 676 µM (≈ 401 µg/mL)
